Measurements published in ChEMBL document CHEMBL5338819, “Tuning the Metabolic Stability of Visual Cycle Modulators through Modification of an RPE65 Recognition Motif” (J Med Chem, 2023).
The source made the active and inactive calls. The rule behind the calls is not given here.

Experiments:
[1] = target: Retinoid isomerohydrolase (Bos taurus, UniProt Q28175); assay: Inhibition of RPE65 in bovine microsomes assessed as reduction on 11-cis-retinol production incubated for 1 hr by HPLC analysis; parameters: species or system Microsome
Sequence of Retinoid isomerohydrolase (Q28175 whole entry): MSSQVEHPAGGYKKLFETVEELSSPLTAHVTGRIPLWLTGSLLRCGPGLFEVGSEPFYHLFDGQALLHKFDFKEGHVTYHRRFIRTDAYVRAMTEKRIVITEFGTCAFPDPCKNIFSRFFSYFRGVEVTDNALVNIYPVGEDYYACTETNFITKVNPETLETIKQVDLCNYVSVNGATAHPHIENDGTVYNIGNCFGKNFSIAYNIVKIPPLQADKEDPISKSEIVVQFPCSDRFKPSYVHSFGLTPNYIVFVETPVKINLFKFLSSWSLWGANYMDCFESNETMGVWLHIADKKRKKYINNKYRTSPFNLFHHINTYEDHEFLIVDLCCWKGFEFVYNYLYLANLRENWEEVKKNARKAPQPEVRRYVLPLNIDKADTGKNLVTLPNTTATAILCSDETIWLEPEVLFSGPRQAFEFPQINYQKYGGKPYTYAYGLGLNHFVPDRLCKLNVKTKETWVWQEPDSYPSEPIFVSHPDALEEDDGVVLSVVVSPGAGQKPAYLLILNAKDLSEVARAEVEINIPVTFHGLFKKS

[2] = target: T1, Retinoid isomerohydrolase (Mus musculus) (UniProt Q91ZQ5); assay: In vivo inhibition of RPE65 in BALB/cJ mouse eye by measuring 11-cis-retinal level per eye at 10 mg/kg,ip administrated and measured after 24 hrs of dark adaptation by HPLC analysis; assay type: functional, organism-based
T1 sequence (whole entry): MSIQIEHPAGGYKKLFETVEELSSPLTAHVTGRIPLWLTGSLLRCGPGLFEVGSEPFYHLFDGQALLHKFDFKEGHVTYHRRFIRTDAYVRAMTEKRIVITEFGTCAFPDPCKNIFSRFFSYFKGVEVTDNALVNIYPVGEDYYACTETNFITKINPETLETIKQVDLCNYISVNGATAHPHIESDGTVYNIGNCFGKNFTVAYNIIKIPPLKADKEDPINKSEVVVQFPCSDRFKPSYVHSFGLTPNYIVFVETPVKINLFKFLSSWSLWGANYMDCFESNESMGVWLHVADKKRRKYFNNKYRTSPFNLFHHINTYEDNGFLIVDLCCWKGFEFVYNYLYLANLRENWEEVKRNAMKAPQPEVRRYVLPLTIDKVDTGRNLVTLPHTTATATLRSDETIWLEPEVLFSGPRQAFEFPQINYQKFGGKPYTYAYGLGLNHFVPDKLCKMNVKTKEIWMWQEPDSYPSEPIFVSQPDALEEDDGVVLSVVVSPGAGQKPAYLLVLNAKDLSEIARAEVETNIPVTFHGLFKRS

[3] = target: T1, Retinoid isomerohydrolase (Mus musculus); assay: In vivo inhibition of RPE65 in BALB/cJ mouse eye by measuring retinyl ester level per eye at 10 mg/kg,ip administrated by HPLC analysis; assay type: functional, organism-based
[4] = target: T1, Retinoid isomerohydrolase (Mus musculus); assay: In vivo inhibition of RPE65 in BALB/cJ mouse eye by measuring 11-cis-retinal level per eye at 10 mg/kg,ip administrated by HPLC analysis; assay type: functional, organism-based
[5] = target: T1, Retinoid isomerohydrolase (Mus musculus); assay: In vivo inhibition of RPE65 in BALB/cJ mouse eye by measuring retinyl ester level per eye at 10 mg/kg,ip administrated and measured after 4 hrs of dark adaptation by HPLC analysis; assay type: functional, organism-based
[6] = target: T1, Retinoid isomerohydrolase (Mus musculus); assay: In vivo inhibition of RPE65 in BALB/cJ mouse eye by measuring retinyl ester level per eye at 10 mg/kg,ip administrated and measured after 24 hrs of dark adaptation by HPLC analysis; assay type: functional, organism-based
[7] = target: T1, Retinoid isomerohydrolase (Mus musculus); assay: In vivo inhibition of RPE65 in BALB/cJ mouse eye by measuring 11-cis-retinal level per eye at 10 mg/kg,ip administrated and measured after 4 hrs of dark adaptation by HPLC analysis; assay type: functional, organism-based
[8] = target: Retinoid isomerohydrolase (Bos taurus) (UniProt Q28175); assay: Inhibition of RPE65 in bovine microsomes assessed as fold decrease in 11-cis-retinol production at 0.02 to 10 uM incubated for 1 hr by HPLC analysis; conditions: Microsome, dose 0.02-10 µM
Sequence of Retinoid isomerohydrolase (Bos taurus) (Q28175 2-533 limits assumed): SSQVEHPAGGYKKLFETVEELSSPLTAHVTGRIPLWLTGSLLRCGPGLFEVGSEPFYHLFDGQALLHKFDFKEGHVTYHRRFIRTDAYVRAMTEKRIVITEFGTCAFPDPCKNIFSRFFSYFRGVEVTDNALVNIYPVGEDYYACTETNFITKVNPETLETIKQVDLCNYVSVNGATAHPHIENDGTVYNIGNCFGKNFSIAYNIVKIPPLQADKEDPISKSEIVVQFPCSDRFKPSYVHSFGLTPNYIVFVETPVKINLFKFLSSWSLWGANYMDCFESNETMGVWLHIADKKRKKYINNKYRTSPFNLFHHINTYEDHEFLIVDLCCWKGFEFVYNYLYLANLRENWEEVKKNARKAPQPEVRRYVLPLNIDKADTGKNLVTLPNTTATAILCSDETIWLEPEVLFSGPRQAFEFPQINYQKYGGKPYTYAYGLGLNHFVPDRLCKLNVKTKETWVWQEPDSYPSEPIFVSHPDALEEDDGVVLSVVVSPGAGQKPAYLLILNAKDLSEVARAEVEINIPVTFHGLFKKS
Procedure, shortened: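 Bovine RPE microsomes in 10 mM BTP pH 7.4 with 1% BSA, 5 mM pyrophosphate and 16.4 µM apo-CRALBP (His-tagged, E. coli-expressed, Ni-purified). Amine in DMF, 0–10 µM final, was preincubated 2 min. All-trans-retinol was added, then 1 h at 37 °C in the dark. Reaction was quenched with methanol and extracted with hexane. 11-cis-retinol was quantified by normal-phase HPLC.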

[9] = target: Retinoid isomerohydrolase (Bos taurus) (UniProt Q28175); assay: Inhibition of RPE65 in bovine microsomes assessed as reduction on 11-cis-retinol production at 0.5 to 50 uM incubated for 1 hr by HPLC analysis; conditions: Microsome, dose 0.5-50 µM
[10] = Drug concentration in mouse aorta measured after 1 hr by HPLC analysis; assay type: ADME, tissue-based; conditions: read-out: Drug uptake
[11] = Metabolic stability in mouse liver microsomes assessed as CYP450-mediated metabolism by measuring Km measured upto 60 mins in presence of NADPH by Michaelis-Menten based HPLC analysis; assay type: ADME, Microsome; conditions: 1 h
[12] = Metabolic stability in mouse liver microsomes assessed as CYP450-mediated metabolism by measuring initial velocity at 100 uM measured upto 60 mins in presence of NADPH by HPLC analysis; assay type: ADME, Microsome; conditions: 1 h
[13] = Metabolic stability in mouse liver microsomes assessed as CYP450-mediated metabolism by measuring initial velocity at 25 uM measured upto 60 mins in presence of NADPH by HPLC analysis; assay type: ADME, Microsome; conditions: 1 h
[14] = Drug concentration in C57BL/6J mouse eye assessed per eye at 10 mg/kg,ip administrated and measured after 24 hr by HPLC-MS analysis; assay type: ADME, organism-based; conditions: in vivo
[15] = Intrinsic clearance in mouse liver microsomes measured upto 60 mins in presence of NADPH by HPLC analysis; assay type: ADME, Microsome; conditions: 1 h
[16] = Drug concentration in C57BL/6J mouse eye assessed per eye at 10 mg/kg,ip administrated and measured after 4 hr by HPLC-MS analysis; assay type: ADME, organism-based; conditions: in vivo
[17] = Drug concentration in mouse aorta by HPLC analysis; assay type: ADME, tissue-based; conditions: in vitro, read-out: Drug uptake
[18] = Metabolic stability in mouse liver microsomes assessed as CYP450-mediated metabolism by measuring initial velocity at 200 uM measured upto 60 mins in presence of NADPH by HPLC analysis; assay type: ADME, Microsome; conditions: 1 h
[19] = Metabolic stability in mouse liver microsomes assessed as CYP450-mediated metabolism by measuring initial velocity at 15 uM measured upto 60 mins in presence of NADPH by HPLC analysis; assay type: ADME, Microsome; conditions: 1 h
[20] = Drug concentration in C57BL/6J mouse serum assessed as emixustat concentration at 10 mg/kg,ip administrated and measured after 4 hr by HPLC-MS analysis; assay type: ADME, organism-based; conditions: in vivo, read-out: Ct
[21] = Drug metabolism in mouse aorta assessed as VAP-1 mediated oxidative deaminated product formation by measuring ACU-5201 metabolite concentration and measured after 4 hr by HPLC analysis; assay type: ADME, tissue-based
[22] = Drug concentration in C57BL/6J mouse serum at 10 mg/kg,ip administrated and measured after 1 hr by HPLC-MS analysis; assay type: ADME, organism-based; conditions: read-out: Ct
[23] = Drug concentration in C57BL/6J mouse eye assessed as emixustat concentration per eye at 10 mg/kg,ip administrated and measured after 24 hr by HPLC-MS analysis; assay type: ADME, organism-based; conditions: in vivo
[24] = Drug metabolism in mouse aorta assessed as VAP-1 mediated oxidative deaminated product formation by measuring ACU-5201 metabolite concentration and measured after 1 hr by HPLC analysis; assay type: ADME, tissue-based
[25] = Drug concentration in C57BL/6J mouse serum assessed as emixustat concentration at 10 mg/kg,ip administrated and measured after 1 hr by HPLC-MS analysis; assay type: ADME, organism-based; conditions: in vivo, read-out: Ct
[26] = Drug concentration in mouse aorta measured after 4 hr by HPLC analysis; assay type: ADME, tissue-based; conditions: read-out: Drug uptake
[27] = Drug metabolism in mouse aorta assessed as VAP-1 mediated oxidative deaminated product formation by measuring ACU-5201 metabolite concentration by HPLC analysis; assay type: ADME, tissue-based
[28] = Metabolic stability in mouse liver microsomes assessed as CYP450-mediated metabolism by measuring Vmax measured upto 60 mins in presence of NADPH by Michaelis-Menten based HPLC analysis; assay type: ADME, Microsome; conditions: 1 h
[29] = Metabolic stability in mouse liver microsomes assessed as CYP450-mediated metabolism by measuring initial velocity at 50 uM measured upto 60 mins in presence of NADPH by HPLC analysis; assay type: ADME, Microsome; conditions: 1 h

SMILES	IC50 [1]	Activity [2] [pmol]	Activity [3] [pmol]	Activity [4] [pmol]	Activity [5] [pmol]	Activity [6] [pmol]	Activity [7] [pmol]	inhibition [9]	IC50 ([1]; read-out: IC50) [nM]	further results
CC(CN)Cc1ccc(F)c(OCC2CCCCC2)c1 (configuration not stated)	Not Active	398	260	23.5	101	123	413	–	–	–
NCCCc1cccc(OCC2CCCCC2)c1	–	–	–	–	–	–	–	–	–	fold change (FC) [8]: 8
NC(CCO)c1cccc(OCC2CCCCC2)c1 (configuration not stated)	Not Active	–	–	–	–	–	–	inactive	–	–
CC(CCN)c1cccc(OCC2CCCCC2)c1 (configuration not stated)	–	370	292	25.6	436	124	94.4	–	–	fold change (FC) [8]: 4
NC(CO)Cc1cccc(OCC2CCCCC2)c1 (configuration not stated)	Not Active	–	–	–	–	–	–	inactive	–	–
NCCC(O)c1ccc(OCC2CCCCC2)cc1 (configuration not stated)	–	–	–	–	–	–	–	–	8080	–
CNCCC(O)c1cccc(OCC2CCCCC2)c1 (configuration not stated)	–	202	297	13.8	396	215	22.5	–	290	concentration at 1 h [10]: 101 µM; Km [11]: 0.039 µM; V0 [12]: 89.82 pmol/min; V0 [13]: 54.17 pmol/min; Ct [14]: 0 pmol; CLH [15]: 30700 µL/min/mg; Ct [16]: 7.609 pmol; concentration [17]: 100 µM; V0 [18]: 97.45 pmol/min; V0 [19]: 23.38 pmol/min; concentration [20]: 0.0795 µM; Drug metabolism [21]: 3.76 µM; concentration at 1 h [22]: 0.75 µM; Ct [23]: 1.329 pmol; Drug metabolism [24]: 0.48 µM; concentration [25]: 0.0523 µM; concentration at 4 h [26]: 89.1 µM; Drug metabolism [27]: 0 µM; Vmax [28]: 119.5 pmol/min; V0 [29]: 64.21 pmol/min
CC(CN)Cc1cccc(OCC2CCCCC2)c1 (configuration not stated)	–	254	256	17.4	112	85.6	323	–	390	–
NC(CO)Cc1ccc(OCC2CCCCC2)cc1 (configuration not stated)	Not Active	–	–	–	–	–	–	inactive	–	–
NCCc1cccc(OCC2CCCCC2)c1	–	406	254	16	89.5	65	393	–	–	–
